Measurements gathered from unrelated publications.
Target: Serine/threonine-protein kinase NLK (NLK, Homo sapiens, UniProt Q9UBE8)
Residues used in one study (Q9UBE8 1-527): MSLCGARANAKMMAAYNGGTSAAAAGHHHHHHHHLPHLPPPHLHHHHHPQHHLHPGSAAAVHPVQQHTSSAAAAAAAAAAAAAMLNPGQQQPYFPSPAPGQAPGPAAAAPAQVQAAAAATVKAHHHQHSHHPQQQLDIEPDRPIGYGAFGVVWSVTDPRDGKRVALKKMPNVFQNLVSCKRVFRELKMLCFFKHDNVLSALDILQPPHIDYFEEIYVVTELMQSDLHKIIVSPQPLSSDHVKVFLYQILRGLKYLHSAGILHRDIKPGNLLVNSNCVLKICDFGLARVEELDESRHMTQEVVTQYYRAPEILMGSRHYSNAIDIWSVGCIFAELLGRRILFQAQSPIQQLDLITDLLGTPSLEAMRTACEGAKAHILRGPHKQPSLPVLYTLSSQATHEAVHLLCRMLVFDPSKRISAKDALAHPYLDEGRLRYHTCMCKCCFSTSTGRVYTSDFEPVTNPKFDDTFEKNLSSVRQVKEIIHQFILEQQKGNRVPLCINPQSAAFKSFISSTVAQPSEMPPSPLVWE

`O=C(Nc1cnn(-c2csc(C(=O)NC3COC3)c2)c1)Nc1ccccc1Cl` gave a remaining activity of 99.5% (enzyme activity; inhibitor; 5 µM).
The remaining activity of `CC(C)(C)c1nc(-c2cccc(NS(=O)(=O)c3c(F)cccc3F)c2F)c(-c2ccnc(N)n2)s1` is reported as 78% (enzyme activity; inhibitor; radiometric; 1 µM).
With `CCCS(=O)(=O)Nc1ccc(F)c(C(=O)c2c[nH]c3ncc(-c4ccc(Cl)cc4)cc23)c1F` the inhibition was less than 10% (enzyme activity; inhibitor; 1 µM).
For `Cc1sc(C(=O)NC2COC2)cc1-n1cc(NC(=O)Nc2c(F)cccc2Cl)cn1`, the remaining activity was 85.2% (enzyme activity; inhibitor; 10 µM).
`Cn1cncc1C1=CN(c2ncnc3[nH]cnc23)CCS1` has an inhibition of 43% (enzyme activity; inhibitor; radiometric; 2 µM).
The inhibition of `Cc1ccc(Nc2nccc(N(C)c3ccc4c(C)n(C)nc4c3)n2)cc1S(N)(=O)=O` is reported as 67% (enzyme activity; inhibitor; 10 µM).
`COc1cc(Cl)c(C(=O)N[C@@H](CN[C@H]2CC[C@@H](N)CC2)Cc2ccc(C#N)cc2)cc1-c1ccc(CN[C@H](C)c2ccc(C)cc2)o1` has a remaining activity of 88% (enzyme activity; inhibitor; 1 µM).
`O=C(NCc1ncc(C(F)(F)F)cc1Cl)c1ccc2c(c1)C1(CCS(=O)(=O)CC1)[C@H](C1CC1)N2S(=O)(=O)c1ccc(F)cc1` gave a remaining binding of 100% (cell-free assay; competition with immobilised ligand; 1 µM).
`CC(C)(O)[C@H]1CC[C@H](Nc2ccc3ncc(-c4cccc(C(F)(F)F)c4)n3n2)CC1` gave a remaining activity of 93.3% (enzyme activity; inhibitor; 1 µM).
With `Cc1cc(NC(=O)c2cccc3cc(-c4cccc5[nH]nc(N)c45)ccc23)ccc1F` the activity vs control was 97% (enzyme activity; inhibitor; 0.1 µM).
`O=S(=O)(NC1CCC(c2cc(F)ccc2F)(S(=O)(=O)c2ccc(Cl)cc2)CC1)C(F)(F)F` (stereo not shown) has a remaining binding of 100% (cell-free assay; competition with immobilised ligand; 1 µM).
`O=C1Nc2ccc(Cl)cc2C1=Cc1cc(Cl)c(O)c(Cl)c1` gave a remaining signal of 38.9% (cell-free assay; 0.5 µM).
`CS(=O)(=O)c1cc(C2(NC(=O)c3cncc4c3cnn4-c3ccc(F)cc3)CC2)ccn1` has a remaining binding of 100% (cell-free assay; competition with immobilised ligand; 1 µM).
For `CCN(CC)CCNC(=O)c1c(C)[nH]c(/C=C2\C(=O)Nc3ccc(F)cc32)c1C`, the inhibition was 7% (enzyme activity; inhibitor; 10 µM).
The remaining binding of `CNC(=O)Nc1ccc2c(c1)CC[C@@]21OC(=O)N(CC(=O)N(Cc2ccc(F)cc2)[C@@H](C)C(F)(F)F)C1=O` is reported as 82% (binding; competition with immobilised ligand; 1 µM).
For `Fc1cccc(-n2cnc3c(NCc4nc5c(F)c(F)ccc5[nH]4)nc(N4CCOCC4)nc32)c1`, the binding vs control was 98% (binding; competition with immobilised ligand; 10 µM).
For `CC(=O)C1=C(C)N(c2cccc(C(F)(F)F)c2)C(=O)N[C@@H]1c1ccc(C#N)nc1`, the remaining binding was 93% (cell-free assay; competition with immobilised ligand; 1 µM).
For `CCN(CC)c1ccc(C2=NNC(=O)CC2C)cc1[N+](=O)[O-]` (stereo not shown), the remaining activity was 105% (enzyme activity; inhibitor; 10 µM).
For `CN1CC(Oc2cnc(C#N)cc2-c2ccn3nc(NC(=O)C4CC4)cc3c2)C1`, the inhibition was 10% (enzyme activity; inhibitor; 1 µM).
